From BindingDB's records for PubMed 36760746 (n/a, 2023) come the findings set out here.

In the assay the target is Induced myeloid leukemia cell differentiation protein Mcl-1 (Homo sapiens, UniProt Q07820). Description: Inhibition of FITC-labelled BAK BH3 peptide to 6His-MBP tagged recombinant human MCL-1 (172 to 327 residues) expressed in Escherichia coli assessed as inhibition constant by fluorescence polarization competition assay. Summed up:
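Fluorescence polarization competition: compounds titrated into a mixture of MCL-1 (residues 172–327) and FITC-labelled BAK BH3 peptide. Displacement of the peptide was followed by the change in polarization, and Ki was derived from the competition titration.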
(Polarisation of emitted light reports the rotation of a fluorescent probe.)

Structures are written as SMILES.

Induced myeloid leukemia cell differentiation protein Mcl-1, sequence (Q07820 whole entry, the tested form may be a part): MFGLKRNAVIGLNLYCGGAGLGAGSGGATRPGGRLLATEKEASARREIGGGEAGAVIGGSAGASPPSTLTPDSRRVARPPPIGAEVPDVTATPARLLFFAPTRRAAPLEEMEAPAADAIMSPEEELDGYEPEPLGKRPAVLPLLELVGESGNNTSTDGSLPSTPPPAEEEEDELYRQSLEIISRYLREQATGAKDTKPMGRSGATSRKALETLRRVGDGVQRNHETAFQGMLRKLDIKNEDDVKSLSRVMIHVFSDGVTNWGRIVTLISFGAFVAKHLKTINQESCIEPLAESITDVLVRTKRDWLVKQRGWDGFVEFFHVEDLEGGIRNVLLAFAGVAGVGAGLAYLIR

Take `CC(C)CN(c1cccc(C(=O)O)c1)S(=O)(=O)c1ccc(F)cc1` [3-(4-fluoro-N-isobutylphenyl-sulfonamido) benzoic acid]: the Ki – broadly, the dissociation constant of the complex between target and ligand, obtained from inhibition or displacement – is more than 500 µM.
Take `CC(C)CN(c1cccc(C(=O)O)c1)S(=O)(=O)c1ccc(-c2ccccc2)cc1` [3-(N-isobutyl-[1,1'-biphenyl]-4-ylsulfonamido) benzoic acid]: the Ki is more than 500 µM.
With `CC(C)CN(c1cccc(C(=O)O)c1)S(=O)(=O)c1ccccc1` [3-(N-isobutylphenyl-sulfonamido) benzoic acid] the figure was more than 500 µM; with `CC(C)CN(c1ccc(C(=O)O)cc1)S(=O)(=O)c1ccc(F)cc1` [4-(4-fluoro-N-isobutylphenyl-sulfonamido) benzoic acid], more than 500 µM.
In the case of `CC(C)CN(c1ccc(C(=O)O)cc1)S(=O)(=O)c1ccc2ccccc2c1` [4-(N-isobutylnaphthalene-2-sulfonamido) benzoic acid], the Ki was more than 500 µM.
To `CC(C)CN(c1ccc(C(=O)O)cc1)S(=O)(=O)c1ccccc1` [4-(N-isobutylphenyl-sulfonamido) benzoic acid] belongs more than 500 µM.
